According to ChEMBL document CHEMBL1629563, “Pharmacokinetic and safety evaluation of BILR 355, a second-generation nonnucleoside reverse transcriptase inhibitor, in healthy volunteers” (Antimicrob Agents Chemother, 2008):

What was measured:
[1] = Renal clearance in healthy human at 12.5 mg, po administered as single dose by high-pressure liquid chromatography-tandem mass spectrometry/mass spectrometry method; assay type: ADME, organism-based, Kidney; conditions: in vivo, read-out: CL_renal (converted)
[2] = Cmax in healthy human at 62.5 mg, po administered as single dose coadministered with 100 mg of ritonavir by high-pressure liquid chromatography-tandem mass spectrometry/mass spectrometry method; assay type: ADME, organism-based; design: dose 62.5 mg, route oral; conditions: in vivo
Outline: (§1)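 Healthy male volunteers, fasted overnight, got one oral dose of BILR 355 in PEG solution with 200 ml water. Ritonavir 100 mg was given 10 h before and again with the dose. Plasma was sampled (EDTA) from predose to 144 h and assayed by validated LC-MS/MS. Cmax and Vz/F came from noncompartmental analysis. Vss/F = CL/F·(MRTp.o. − 1/Ka), with Ka from compartmental modelling.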

[3] = Drug excretion in healthy human urine assessed as unchanged drug at 100 mg, po administered as single dose by high-pressure liquid chromatography-tandem mass spectrometry/mass spectrometry method; assay type: ADME, organism-based; conditions: read-out: Drug uptake
Outline: (§2)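 Urine was collected by weight after one oral dose of BILR 355 in PEG solution in fasted healthy males. Intervals were predose blank, 0-6, 6-24 and 24-72 h, with the bladder voided before each. Aliquots were stored at −20°C and assayed by LC-MS/MS. fe = amount of unchanged drug excreted (Ae) as a percentage of the administered dose.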

[4] = AUC (0 to last) in healthy human at 5 mg, po administered as single dose coadministered with 100 mg of ritonavir; assay type: ADME, organism-based; design: dose 5 mg, time 0 - last, route oral; conditions: plasma
Outline: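 Healthy male volunteers, fasted. Ritonavir 100 mg given 10 h before and again together with single oral BILR 355 in PEG solution. EDTA plasma sampled predose to 144 h. LC-MS/MS assay after protein precipitation. Noncompartmental analysis, AUC by linear up/log down trapezoidal rule; Vss = CL/F·(MRTp.o. − 1/Ka).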

[5] = Apparent oral clearance in healthy human at 5 mg, po administered as single dose; assay type: ADME, organism-based; conditions: in vivo
Outline: (§3)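 Healthy male volunteers, six active plus two placebo per dose group, single oral dose in PEG solution with 200 ml water after overnight fast; breakfast 60 to 90 min post-dose. EDTA plasma sampled predose to 144 h. Assayed by validated LC-MS/MS after protein precipitation. Noncompartmental analysis, AUC by linear up/log down trapezoidal rule; Vss = CL/F·(MRTp.o. − 1/Ka).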

[6] = test system: Homo sapiens; assay: Toxicity in healthy human assessed as occurrence of aphthous stomatitis at 75 mg, po administered as single dose coadministered with 100 mg of ritonavir; assay type: organism-based; conditions: in vivo
[7] = Apparent volume of distribution in terminal phase in high fat fed healthy human at 50 mg, po administered as single dose coadministered with 100 mg of ritonavir; assay type: ADME, organism-based; conditions: in vivo, read-out: Vz/F
Outline: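 Fed cohort: healthy males ate an FDA-recipe high-fat breakfast (about 150/250/500-600 cal from protein/carbohydrate/fat) 30 min before a 50 mg oral dose of BILR 355 in PEG solution. Ritonavir 100 mg was given 10 h before and with the dose. Plasma was sampled over 144 h and assayed by LC-MS/MS. Noncompartmental analysis gave Cmax and Vz/F. Vss/F = CL/F·(MRTp.o. − 1/Ka).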

[8] = Apparent volume of distribution at steady state in healthy human at 50 mg, po administered as single dose; assay type: ADME, organism-based; conditions: in vivo, read-out: Vss/F
Outline: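 Single fasting oral dose of BILR 355 in PEG solution with 200 ml tap water, given to healthy males. Standard breakfast came 60-90 min after the dose. EDTA plasma was sampled predose to 144 h, stored below −18°C and assayed by LC-MS/MS after protein precipitation. Noncompartmental analysis gave Vz/F. Vss/F = CL/F·(MRTp.o. − 1/Ka), with Ka from compartmental modelling.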

[9] = Drug excretion in healthy human urine assessed as unchanged drug at 5 mg, po administered as single dose coadministered with 100 mg of ritonavir by high-pressure liquid chromatography-tandem mass spectrometry/mass spectrometry method; assay type: ADME, organism-based; conditions: read-out: Drug uptake
Outline: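 Ritonavir 100 mg was given 10 h before and with one oral dose of BILR 355 in PEG solution. Urine was collected by weight as predose blank, then 0-6, 6-24 and 24-72 h, stored at −20°C and assayed by LC-MS/MS. fe = unchanged drug excreted (Ae) as a percentage of dose. Line 50: high-fat breakfast 30 min before dosing.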

[10] = Apparent volume of distribution in terminal phase in healthy human at 75 mg, po administered as single dose coadministered with 100 mg of ritonavir; assay type: ADME, organism-based; conditions: in vivo, read-out: Vz/F; outline: as §1
[11] = test system: Homo sapiens; assay: Ratio of Cmax in human at 50 mg, po in presence of 100 mg of ritonavir to Cmax in human at 50 mg, po; assay type: ADME, organism-based; conditions: in vivo
[12] = Apparent volume of distribution at steady state in healthy human at 25 mg, po administered as single dose coadministered with 100 mg of ritonavir; assay type: ADME, organism-based; conditions: in vivo, read-out: Vss/F; outline: as §1
[13] = test system: Homo sapiens; assay: Toxicity in healthy human assessed as occurrence of herpes simplex at 75 mg, po administered as single dose relative to control; assay type: organism-based; conditions: in vivo
[14] = Mean residence time in healthy human at 5 mg, po administered as single dose; assay type: ADME, organism-based; conditions: in vivo
[15] = Drug excretion in healthy human urine assessed as unchanged drug at 5 mg, po administered as single dose by high-pressure liquid chromatography-tandem mass spectrometry/mass spectrometry method; assay type: ADME, organism-based; conditions: read-out: Drug uptake; outline: as §2
[16] = test system: Homo sapiens; assay: Toxicity in healthy human assessed as occurrence of palpitations at 1 mg, po administered as single dose relative to control; assay type: organism-based; conditions: in vivo
[17] = test system: Homo sapiens; assay: Toxicity in healthy human assessed as occurrence of maculopapular rash at 1 mg, po administered as single dose relative to control; assay type: organism-based; conditions: in vivo
[18] = test system: Homo sapiens; assay: Toxicity in healthy human assessed as occurrence of constipation at 25 mg, po administered as single dose relative to control; assay type: organism-based; conditions: in vivo
[19] = Apparent volume of distribution at steady state in healthy human at 50 mg, po administered as single dose coadministered with 100 mg of ritonavir; assay type: ADME, organism-based; conditions: in vivo, read-out: Vss/F; outline: as §1
[20] = test system: Homo sapiens; assay: AUC (0 to infinity) in healthy human at 75 mg, po administered as single dose; assay type: ADME, organism-based, Plasma; design: dose 75 mg, route oral, time infinity; conditions: in vivo; outline: as §3
[21] = Mean residence time in healthy human at 75 mg, po administered as single dose; assay type: ADME, organism-based; conditions: in vivo
[22] = AUC (0 to infinity) in healthy human at 5 mg, po administered as single dose; assay type: ADME, organism-based; design: dose 5 mg, route oral, time infinity; conditions: plasma; outline: as §3
[23] = test system: Homo sapiens; assay: Ratio of Cmax in human at 12.5 mg, po in presence of 100 mg of ritonavir to Cmax in human at 12.5 mg, po; assay type: ADME, organism-based; conditions: in vivo
[24] = Mean residence time in healthy human at 87.5 mg, po administered as single dose coadministered with 100 mg of ritonavir; assay type: ADME, organism-based; conditions: in vivo
[25] = test system: Homo sapiens; assay: Toxicity in healthy human assessed as occurrence of diarrhea at 62.5 mg, po administered as single dose coadministered with 100 mg of ritonavir; assay type: organism-based; conditions: in vivo
[26] = Mean residence time in healthy human at 37.5 mg, po administered as single dose coadministered with 100 mg of ritonavir; assay type: ADME, organism-based; conditions: in vivo
[27] = test system: Homo sapiens; assay: Toxicity in healthy human assessed as occurrence of fatigue at 25 mg, po administered as single dose coadministered with 100 mg of ritonavir; assay type: organism-based; conditions: in vivo
[28] = test system: Homo sapiens; assay: Toxicity in healthy human assessed as occurrence of palpitations at 5 mg, po administered as single dose relative to control; assay type: organism-based; conditions: in vivo

CL renal [1]: 6.85 mL/min
Cmax [2]: 653 ng/mL
dose excreted [3]: 0.816%
AUC(0-t) [4]: 615 ng·h/mL
CL/F [5]: 2480 mL/min
Vd/F [7]: 100 L
Vd/F [8]: 390 L
dose excreted [9]: 4.78%
Vd/F [10]: 108 L
Ratio [11]: 2.9
Vd/F [12]: 102 L
MRT [14]: 7.74 h
dose excreted [15]: 0.172%
Vd/F [19]: 125 L
AUC [20]: 779 ng·h/mL
MRT [21]: 2.95 h
AUC(0-inf) [22]: 36.3 ng·h/mL
Ratio [23]: 5
MRT [24]: 14.6 h
MRT [26]: 16.9 h
SMILES: CCN1c2ncc(CCOc3cc[n+]([O-])c4ccccc34)cc2C(=O)N(C)c2cccnc21 [BILR 355]
Activity [6]: 0%
Activity [13]: 0%
Activity [16]: 0%
Activity [17]: 0%
Activity [18]: 16.7%
Activity [25]: 0%
Activity [27]: 0%
Activity [28]: 0%
